S1P4 antagonist = human S1P4 receptor antagonism; O95977; S1P4-expressing cells, antagonist mode, reporter read-out; inhibition, % at 4.98 µM; hit rate 0.26% among 220,000; in the data active = inhibition above about 29%;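 note: 0% = wells stimulated with agonist and 100% = vehicle wells without agonist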
Target sequence (O95977 whole entry, looked up): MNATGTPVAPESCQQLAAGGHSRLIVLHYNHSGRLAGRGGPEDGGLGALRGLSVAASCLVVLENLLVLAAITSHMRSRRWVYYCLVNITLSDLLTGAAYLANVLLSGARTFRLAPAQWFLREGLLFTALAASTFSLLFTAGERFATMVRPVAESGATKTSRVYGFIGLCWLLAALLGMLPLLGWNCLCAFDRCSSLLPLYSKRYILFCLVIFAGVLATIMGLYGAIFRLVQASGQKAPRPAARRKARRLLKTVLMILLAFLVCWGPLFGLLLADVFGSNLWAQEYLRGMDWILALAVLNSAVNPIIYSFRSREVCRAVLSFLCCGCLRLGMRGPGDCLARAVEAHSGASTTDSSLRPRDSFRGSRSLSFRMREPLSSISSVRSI
NPY Y1 blocker = NPY-Y1 (human) receptor antagonism. P25929. HEK293-CNG Y1 cells, membrane potential fluorescence; NPY at EC95, then isoproterenol. inhibition, % at 3.6 µM. hit rate 1% among 200,000;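 active = inhibition above the campaign mean inhibition of all tested compounds plus 3 SD, cut at about 20% in these data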;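 note: 0% = DMSO wells given NPY plus isoproterenol and 100% = isoproterenol alone without NPY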
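material = HEK293 cells with Y1 receptor plus CNG channel | also added = NPY 25 nM then isoproterenol 1 µM plus Ro 20-1724 25 µM | schedule = dye 3 h, compound 60 min room temperature, stimulation 45 min | measured by = membrane potential fluorescence | benchmarks = high control isoproterenol alone, low control NPY with isoproterenol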
NPY1 pot ag = human NPY-Y1 potentiation or agonism, primary screen. hit rate 0.37% among 220,000. activation, % at 3.6 µM. AID 1304. P25929. NPY-Y1 expressing cells, potentiator/agonist activation; in the data active = activation above about 33%, passing the limit was not always enough;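 note: cells stimulated with NPY at EC10 then isoproterenol at EC100; 0% = low agonist plus stimulus and 100% = saturating agonist plus stimulus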
NPY2 pot ag = potentiators or agonists of human neuropeptide Y receptor Y2 | activation, % at 3.6 µM | cells expressing NPY-Y2, potentiator/agonist read-out | P49146 | hit rate 0.45% among 220,000; in the data active = activation above about 27%;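 note: cells stimulated with NPY near EC25 plus isoproterenol at EC100; 0% = vehicle plus submaximal agonist and 100% = vehicle plus saturating agonist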
S1P4 agonist = agonists of human S1P4 receptor; hit rate 0.35% among 220,000; AID 1509; O95977; activation, % at 4.98 µM; S1P4-expressing cell line, agonist reporter assay; in the data active = activation above about 11%;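 note: 0% = DMSO vehicle and 100% = reference agonist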
NPY Y2 blocker = antagonists of human neuropeptide Y receptor Y2; NPY-Y2 expressing cells, antagonist mode; inhibition, % at 2.7 µM; hit rate 0.99% among 140,000; in the data active = inhibition above about 17%;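 note: 0% = vehicle with agonist challenge and 100% = reference antagonist with challenge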
The depositor's hits bear a star; / = not tested or not shown. Rows were chosen to be rich in hits. Some 2.4% of all compounds tested hit in one or more screens of this group.

SMILES	S1P4 antagonist	NPY Y1 blocker	NPY1 pot ag	NPY2 pot ag	S1P4 agonist	NPY Y2 blocker
O=C(/C=C/c1cccnc1)c1cc(F)ccc1O	11.3	/	-9.3	-3.6	-0.1	/
C[C@@H]1CN(Cc2nc(-c3ccc(Cl)cc3)no2)C[C@H](C)O1	15.8	-2.8	14.6	2.2	0.5	/
CCN(CC)CCn1c(NCc2ccco2)nc2ccccc21	4.7	3.4	-21.3	-6.0	-1.1	2.1
CSc1nnc2c3ccccc3n(CCc3ccccc3)c2n1	-6.8	28.9*	-20.4	-11.5	-1.1	27.7*
COc1ccc2c(c1)C(C)=CC(C)(C)N2C(=O)C(C)N1C(=O)c2ccccc2C1=O (configuration not stated)	-23.9	10.3	4.2	-19.1	0.3	4.3
CCOC(=O)c1cc(-c2ccc(Cl)cc2)nc2c1c(C)nn2CCC#N	2.5	24.6*	-73.9	-30.6	-1.2	33.0*
Cn1c(SCC(O)c2ccccc2)nnc1-c1ccc2ccccc2c1 (configuration not stated)	12.7	/	-16.5	-5.6	-0.7	/
O=C(C1CCN(Cc2ccc(F)cc2)CC1)N(CCc1ccccc1)Cc1ccccc1	-13.0	21.3*	-29.0	-9.3	1.2	23.6*
CCOc1cccc2sc(N(CCCN(C)C)C(=O)c3ccc(S(=O)(=O)N(C)c4ccccc4)cc3)nc12	-2.5	21.0*	-34.2	-17.8	-0.6	/
Cn1nc(-c2ccccn2)nc2c(=O)n(C)c(=O)nc1-2	104.0*	/	-18.3	-55.3	0.5	/
O=C(CN(c1ccc(Cl)c(C(F)(F)F)c1)S(=O)(=O)c1ccccc1)N/N=C/c1cccc2c1OCCO2	-10.6	-1.7	36.0	9.6	1.9	-0.6
C#CCn1c(S(=O)(=O)Cc2ccc(F)cc2)nc(-c2ccccc2)c1-c1ccccc1	-8.1	21.2*	-0.1	-14.4	0.3	3.8
O=C(/C=C/c1cn(-c2ccccc2)nc1-c1cccnc1)c1ccco1	17.4	-3.5	1.8	-11.2	-1.8	/
c1ccc(Cn2c(CNc3nc4ccccc4n3CCN3CCCCC3)nc3ccccc32)cc1	-3.1	17.5	-28.9	-6.0	3.0	26.8*
O=[N+]([O-])c1cc(C(F)(F)F)cc([N+](=O)[O-])c1N1CCCNCC1	-11.3	-1.8	10.8	-5.5	0.0	/
COc1cccc(OCC(=O)NNC(=O)Cc2cccs2)c1	-26.2	9.8	-1.8	-0.2	2.9	1.8
COCc1c(C(=O)OC/C(O)=C(\C#N)c2nc3ccccc3[nH]2)oc2ccccc12	-17.1	20.4*	-10.5	-22.6	-1.3	/
COC(=O)CSc1nc2ccc(NC(=O)CSc3nnnn3Cc3ccccc3)cc2s1	7.2	-11.1	108.5*	104.6*	-1.0	-2.3
Nc1ccc(N2CCCCC2)c2nonc12	1.9	1.5	-4.8	1.7	4.8	/
CCc1nc(N2CCCC(C)C2)c2oc3ccccc3c2n1 (configuration not stated)	-2.5	37.5*	-25.1	-22.7	1.8	29.2*
CCOCC(O)CNc1ccccc1 (configuration not stated)	-12.0	3.0	-8.0	1.0	0.7	-1.6
Cc1cc(-c2nn(-c3ccccc3F)cc2CN2CCN(c3ccncc3)CC2)c(C)s1	-29.4	15.9	-30.1	-19.4	1.1	/
Cc1ccc(NC(=O)c2cc([N+](=O)[O-])ccc2NCc2cccnc2)cc1Cl	0.2	-6.2	38.7*	15.2	-0.3	-3.8
Cn1c(-c2ccc(Cl)cc2)cnc1NCc1cc2c(cc1[N+](=O)[O-])OCO2	-7.4	-7.6	47.4*	47.5*	-0.1	0.1
CCOc1cccc2sc(NN)nc12	7.8	-8.8	37.7*	31.5	0.0	/
SMILES	S1P4 antagonist	NPY Y1 blocker	NPY1 pot ag	NPY2 pot ag	S1P4 agonist	NPY Y2 blocker
C/C(CC1CC2=C(CC1(C)C)C(C)(C)CCC2)=N\NC(N)=S (configuration not stated)	11.8	12.3	-22.3	-4.2	2.0	12.0
O=C(O)C(Cc1ccccc1)N1C(=O)/C(=C/c2cccc3ccccc23)SC1=S (configuration not stated)	5.9	10.1	-55.2	-22.4	-0.5	19.9*
O=C(Nc1ccc(OCC(F)(F)C(F)F)c(C(F)(F)F)c1)c1ccccc1	-6.9	2.3	-38.6	-15.0	0.1	1.1
Cc1cc(O)c(C(C)C)cc1C1(c2cc(C(C)C)c(O)cc2C)OC(=O)c2ccccc21	6.8	/	76.3*	70.1*	-0.7	/
COc1cccc(NC(=O)c2ccccc2-c2nc(-c3cccc(C)c3)no2)c1	2.3	36.9*	-107.7	-32.9	0.5	23.0*
Cc1cccc(/C(N)=N/OC(=O)CCCN2C(=O)c3ccccc3C2=O)c1	5.5	29.2*	-29.9	-18.3	-0.6	8.3
Cc1ccc(OCC(O)Cn2c(=N)n(CCN3CCCCC3)c3ccccc32)cc1 (configuration not stated)	-0.5	61.6*	-39.2	-15.3	1.1	46.1*
CCCc1cc(=O)[nH]c(SCCCCN2C(=O)c3ccccc3C2=O)n1	-13.5	12.5	-4.1	3.7	0.4	/
O=C(O)c1ccccc1C(=O)Nc1cccc([N+](=O)[O-])c1	-11.9	/	-3.7	-7.4	1.6	/
O=c1c2ccccc2sn1-c1ccccc1	8.6	-4.9	-13.9	-5.4	1.2	1.1
COC(=O)c1ccccc1NC(=O)Cn1cc2c(n1)CCC(C)C2 (configuration not stated)	-7.0	5.8	-9.4	-10.5	-0.4	5.6
COc1ccccc1NS(=O)(=O)c1cc([N+](=O)[O-])ccc1N/N=C/c1c[nH]c2ccccc12	-16.9	-3.6	38.7*	34.4*	-0.9	-5.5
O=C(CN(c1ccccc1)S(=O)(=O)c1ccc(F)cc1)NC1CCS(=O)(=O)C1 (configuration not stated)	5.5	2.2	6.5	-7.9	-0.7	/
CCCCCCOc1ccc(/C(N)=N/O)cc1	1.1	-10.7	83.7*	99.3*	1.6	3.3
COc1cc(NS(=O)(=O)c2ccc(C)cc2)c2ncccc2c1	9.1	3.3	-5.5	-13.3	0.6	4.4
CC1=CC(C)(C)N(C(=O)C(C)N2C(=O)c3ccccc3C2=O)c2c(C)cc(C)cc21 (configuration not stated)	6.3	27.9*	0.1	-9.4	-1.8	18.0*
N#C/C(=C(/O)CO/N=C/c1ccccc1Cl)c1nc2ccccc2[nH]1	-10.7	/	15.1	18.1	0.2	/
CN1C(=O)C2(C(C#N)=C(N)Oc3n[nH]c(-c4ccc(Cl)cc4)c32)c2ccccc21 (configuration not stated)	-5.2	-9.3	40.0*	42.8*	0.7	-0.8
CN(C(=O)c1ccccn1)C1(C(=O)NC2CCCCC2)CCCCC1	-6.3	7.4	8.6	-2.6	0.1	7.5
COc1ccc2c(c1OC)C(=O)N1c3ccccc3C(=O)N(c3ccc(F)cc3)C21 (configuration not stated)	-9.8	52.0*	-13.6	-8.0	1.4	15.6
c1ccc(C2c3[nH]c4ccccc4c3CCN2Cc2cccn2-c2ccccn2)nc1 (configuration not stated)	15.7	/	-1.0	-28.6	-1.9	/

Screens as filed in PubChem.
